Results of several laboratories.
Each line is one published result; the experiments were not run side by side.
Cell line: U-937
Effect on: cell growth or viability

`CCC[C@H](Nc1nc(-c2ccc(NC(=O)NCC)c(OC)c2)ncc1C)c1cccnc1` gave an IC50 of 33.1 nM (fluorescence; 72 h).
For `N[C@@H](CC(=O)N1CCN(C(c2ccc(F)cc2)c2ccc(F)cc2)CC1)C(=O)N1Cc2ccccc2C1`, the IC50 was 27400 nM (ATP luminescence; 48 h).
`COc1cc(Nc2nccc(-c3cnn4nc(OC)ccc34)n2)cc(C(F)(F)F)c1` gave an IC50 of 210 nM (ATP luminescence).
For `CCCCCCCCC1=CC2C=CC=CC1C2C1CCCCC1=O` (stereo not drawn), the IC50 was 84 nM (flow cytometry).
The IC50 of `CC(C)C[C@H](NC(=O)[C@H](Cc1ccccc1)NC(=O)c1cnccn1)B(O)O` is reported as 4.4 nM (ATP luminescence).
`COc1cc(-c2ncn(/C=C\C(=O)OC(C)C)n2)cc(C(F)(F)F)c1` gave an IC50 of 223 nM (72 h).
`C#CCSc1nc(Sc2nnnn2-c2ccccc2)c2nnn(Cc3ccc(OC)cc3)c2n1` gave an IC50 of 3230 nM (MTS; 6 days).
For `Nc1nc(Nc2ccc3c(c2)CC[C@@H](N2CCCC2)CC3)nn1-c1cc2c(nn1)-c1ccccc1CCC2`, the IC50 was 1450 nM (trypan blue; 72 h).
For `CC(=O)O[C@H]1C(=O)[C@@]2(C)[C@H]([C@H](OC(=O)c3ccccc3)[C@]3(O)C[C@H](OC(=O)[C@H](O)[C@@H](NC(=O)c4ccccc4)c4ccccc4)C(C)=C1C3(C)C)[C@]1(OC(C)=O)CO[C@@H]1C[C@@H]2O`, the IC50 was 2.7 nM (72 h).
`CC(=O)OCCC1=CC2C=CC=CC1C2C1CCCCC1=O` (stereo not drawn) gave an IC50 of 167 nM (flow cytometry).
`CC[C@]1(O)C[C@H]2CN(CCc3c([nH]c4ccccc34)[C@@](C(=O)OC)(c3cc4c(cc3OC)N(C=O)[C@H]3[C@@](O)(C(=O)OC)[C@H](OC(C)=O)[C@]5(CC)C=CCN6CC[C@]43[C@@H]65)C2)C1` has an IC50 of 7.6 nM (fluorescence; 72 h).
`CCOC(=O)CCC1=CC2C=CC=CC1C2C1CCCCC1=O` (stereo not drawn) has an IC50 of 51 nM (flow cytometry).
With `COc1cc2nccc(Oc3ccc(NC(=O)C4(C(=O)Nc5ccc(F)cc5)CC4)cc3)c2cc1OC` the IC50 was 2990 nM (trypan blue; 72 h).
`CC(C)[C@H](N)C(=O)N1CCC[C@H]1B(O)O` has an IC50 of over 60000 nM (ATP luminescence; 48 h).
The IC50 of `O=C1CCCCC1C1C2C=CC=CC1/C(=C/c1ccccc1)C2` (stereo not drawn) is reported as 77 nM (flow cytometry).
